# Assay results from ChEMBL document CHEMBL1126843, “Non-amine based analogues of lavendustin A as protein-tyrosine kinase inhibitors” (J Med Chem, 1993).
# pIC50: −log10 of the molar value.
# How the values were obtained:
# [1] = biological target: Tyrosine-protein kinase Lck (Homo sapiens, UniProt P06239); assay: Inhibition of p56lck autophosphorylation; type: functional
# [2] = (§1) Inhibition of c-erb B-2/HER2/neu receptor; type: functional
# In short: (§2)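 HER2/neu immunoprecipitated from SK-BR-3 breast cancer cells (1-2 × 10^6 cells per assay) on plates coated with goat anti-mouse Ig and anti-HER2 mAb (20 μg/mL), blocked with gelatin/glycine. Lysates bound overnight on ice, then washed. Kinase reaction in 25 mM HEPES pH 7.2, 3 mM MnCl2, 20 mM MgCl2, 0.1% NP-40 and 1 µCi [γ-32P]ATP, 20 min at 25 °C. Products run on 7.5% reducing SDS-PAGE; inhibition calculated from densitometric band densities.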
# [3] = Inhibition of epidermal growth factor receptor (EGFR) autophosphorylation; type: functional
# [4] = as §1; in short: as §2
# [5] = Inhibition of epidermal growth factor receptor (EGFR)
# Sequence of Tyrosine-protein kinase Lck (P06239 whole entry): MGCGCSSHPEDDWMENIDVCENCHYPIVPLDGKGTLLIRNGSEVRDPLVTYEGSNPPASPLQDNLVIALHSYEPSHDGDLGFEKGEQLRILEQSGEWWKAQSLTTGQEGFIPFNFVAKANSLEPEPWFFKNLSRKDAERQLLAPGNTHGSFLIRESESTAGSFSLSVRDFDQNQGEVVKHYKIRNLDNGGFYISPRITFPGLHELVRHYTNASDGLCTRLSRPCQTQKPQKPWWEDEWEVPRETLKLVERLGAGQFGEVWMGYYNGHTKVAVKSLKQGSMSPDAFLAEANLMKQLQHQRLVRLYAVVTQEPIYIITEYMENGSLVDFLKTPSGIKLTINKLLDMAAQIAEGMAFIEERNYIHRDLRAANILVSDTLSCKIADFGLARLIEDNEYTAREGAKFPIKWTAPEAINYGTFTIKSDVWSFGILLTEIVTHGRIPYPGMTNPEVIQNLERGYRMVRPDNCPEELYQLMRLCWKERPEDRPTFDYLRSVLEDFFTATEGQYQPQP
SMILES,pIC50 [1],pIC50 [2],pIC50 [3],pIC50 [4],pIC50 [5]
O=C(O)c1cc(/C=C/c2cc(O)ccc2O)ccc1O,7.22,6.22,5.70,,
O=C(O)c1cc(CCc2ccc(O)c(O)c2)ccc1O,6.00,,,6.22,4.92
O=C(O)c1cc(CCc2cc(O)ccc2O)ccc1O,6.00,5.40,4.70,,
O=C(O)c1cc(/N=C/c2cc(O)ccc2O)ccc1O,4.07,4.15,5.05,,
O=C(O)c1cc(N(Cc2ccccc2O)Cc2cc(O)ccc2O)ccc1O [LAVENDUSTIN A],5.10,5.05,5.15,,

# More lines, main results first:
pIC50 [1],pIC50 [2],pIC50 [3],SMILES,pIC50 [4],pIC50 [5]
,6.70,5.30,O=C(O)c1cc(/C=C/c2ccc(O)c(O)c2)ccc1O,,
5.00,6.05,5.40,O=C(O)c1cc(NCc2cc(O)ccc2O)ccc1O [LAVENDUSTIN C],,
